Among the data in ChEMBL document CHEMBL1629670, “In vitro activities of retigeric acid B alone and in combination with azole antifungal agents against Candida albicans” (2009) are MIC values, retold here.

Converted amounts (≈) assume the structure as drawn.

Type in all cases: functional
Experiment [1] deals with Candida albicans. As to the kind of experiment: Antifungal activity against Candida albicans CA135 after 48 hrs by broth microdilution method. Conditions: CA135, 48 h. In outline:
(§1)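 CLSI M27-A2 broth microdilution of clinical isolates in RPMI 1640 buffered to pH 7.0 with 0.165 M MOPS. Final inoculum 0.5 x 10^3 to 2.5 x 10^3 cells/ml, incubated 35°C for 48 h. Growth read as OD490 with background subtracted. MIC taken as the lowest drug concentration giving 80% growth reduction versus drug-free control. Run in triplicate.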
A general note: Dilution methods test growth across graded concentrations, often in twofold steps.

The subject of experiment [2] is Candida albicans. As to the kind of experiment: Antifungal activity against Candida albicans CA138 after 48 hrs by broth microdilution method. Conditions: CA138, 48 h. Put shortly: as §1
Experiment [3] has as its system Candida albicans. As to the kind of experiment: Antifungal activity against Candida albicans CA3 after 48 hrs by broth microdilution method. Conditions: CA3, 48 h. In outline: as §1
Experiment [4] concerns Candida albicans. As to the kind of experiment: Antifungal activity against Candida albicans ATCC 10231 by broth microdilution method. Put shortly:
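CLSI M27-A2 broth microdilution in RPMI 1640 buffered to pH 7.0 with 0.165 M MOPS. Final inoculum 0.5 x 10^3 to 2.5 x 10^3 cells/ml, incubated 35°C for 48 h. Growth read as OD490 with background subtracted. MIC taken as the lowest drug concentration giving 80% growth reduction versus drug-free control. Run in triplicate.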

In experiment [5] the test system is Candida albicans. Nature of the experiment: Antifungal activity against Candida albicans CA132 after 48 hrs by broth microdilution method. Conditions: CA132, 48 h. Put shortly:
as §1

In experiment [6] the test system is Candida albicans. Nature of the experiment: Antifungal activity against Candida albicans CA127 after 48 hrs by broth microdilution method. Conditions: CA127, 48 h. In outline:
as §1

In experiment [7] the test system is Candida albicans. Nature of the experiment: Antifungal activity against Candida albicans CA137 after 48 hrs by broth microdilution method. To be noted: CA137, 48 h. In outline:
as §1

Experiment [8] has as its system Candida albicans. Nature of the experiment: Antifungal activity against Candida albicans CA10 after 48 hrs by broth microdilution method. To be noted: CA10, 48 h. In outline: as §1
Experiment [9] concerns Candida albicans. As to the kind of experiment: Antifungal activity against Candida albicans CA2 after 48 hrs by broth microdilution method. Conditions: CA2, 48 h. Put shortly:
as §1

The test system of experiment [10] is Candida albicans. Nature of the experiment: Antifungal activity against Candida albicans CA1 after 48 hrs by broth microdilution method. To be noted: CA1, 48 h. Put shortly: as §1
Experiment [11] concerns Candida albicans. As to the kind of experiment: Antifungal activity against Candida albicans CA4 after 48 hrs by broth microdilution method. To be noted: CA4, 48 h. Put shortly: as §1

As to `OC(Cn1cncn1)(Cn1cncn1)c1ccc(F)cc1F` [FLUCONAZOLE], the MIC (in general, the smallest concentration in the dilution series that meets the test's criterion for growth inhibition) with Candida albicans [1] is 128 µg/mL (≈ 418 µM); against Candida albicans [2], 128 µg/mL (≈ 418 µM); against Candida albicans [3], 0.25 µg/mL (≈ 0.816 µM); in the experiment with Candida albicans [4], 0.5 µg/mL (≈ 1.63 µM); with Candida albicans [5], 0.5 µg/mL (≈ 1.63 µM); against Candida albicans [6], 1 µg/mL (≈ 3.27 µM). Besides, the MIC stood at 64 µg/mL (≈ 209 µM) in the experiment on Candida albicans [7]; 256 µg/mL (≈ 836 µM) with Candida albicans [8]; 0.5 µg/mL (≈ 1.63 µM) in the experiment on Candida albicans [9]; 0.25 µg/mL (≈ 0.816 µM) against Candida albicans [10]; 1 µg/mL (≈ 3.27 µM) against Candida albicans [11].

As for `CCC(C)n1ncn(-c2ccc(N3CCN(c4ccc(OCC5COC(Cn6cncn6)(c6ccc(Cl)cc6Cl)O5)cc4)CC3)cc2)c1=O` (stereo unspecified) [ITRACONAZOLE], the MIC with Candida albicans [1] is 32 µg/mL (≈ 45.3 µM); against Candida albicans [2], 64 µg/mL (≈ 90.7 µM); against Candida albicans [3], 0.031 µg/mL (≈ 0.0439 µM); with Candida albicans [5] it was 0.031 µg/mL (≈ 0.0439 µM); against Candida albicans [6] it was 0.016 µg/mL (≈ 0.0227 µM); in the experiment on Candida albicans [7], 16 µg/mL (≈ 22.7 µM). Besides, the MIC amounted to 128 µg/mL (≈ 181 µM) against Candida albicans [8], 0.125 µg/mL (≈ 0.177 µM) against Candida albicans [9], 0.125 µg/mL (≈ 0.177 µM) in the experiment with Candida albicans [10] and 0.031 µg/mL (≈ 0.0439 µM) against Candida albicans [11].
